Laboratory results as given in ChEMBL document CHEMBL1133083, “Synthesis and immunosuppressive activity of 2-substituted 2-aminopropane-1,3-diols and 2-aminoethanols” (2000).

Columns and labels:
Rattus norvegicus [1] = species on record: Rattus norvegicus; assay: Lymphocyte-decreasing effect against F344 rats.; format: functional; settings: for ED50: read-out: ID50 (the source's name)
Procedure, shortened: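 F344 rats aged 5 weeks were dosed intraperitoneally in 20% hydroxypropyl-β-cyclodextrin. Peripheral blood was taken 24 h later and total lymphocytes counted by lymphocyte gating. ID₅₀/ID₈₀ is the lowest dose lowering the lymphocyte count by 50% or 80% of the vehicle-treated control.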

Rattus norvegicus [2] = assay: Immunosuppressive activity against skin allograft in F344 recipient (rat) from LEW donor (rat) at a concentration of 0.1 mg/kg; format: functional
Procedure, shortened: (§1)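 MHC-compatible skin allograft: LEW (RT1^l) donor skin to F344 (RT1^lv1) recipients, all rats 4-6 weeks old. Full-thickness 2.0 × 2.0 cm grafts were placed on the recipient's lateral thorax under sterile bactericidal gauze. Read-out was mean survival time in days ± SE, with four animals per group. Deaths were scored as toxic.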

Rattus norvegicus [3] = assay: Immunosuppressive activity against skin allograft in F344 recipient (rat) from LEW donor (rat) at a concentration of 0.3 mg/kg; format: functional; procedure, shortened: as §1
Rattus norvegicus [4] = assay: Immunosuppressive activity against skin allograft in F344 recipient (rat) from LEW donor (rat) at a concentration of 1 mg/kg; format: functional; procedure, shortened: as §1
Rattus norvegicus [5] = assay: Immunosuppressive activity against skin allograft in F344 recipient (rat) from LEW donor (rat) at a concentration of 10 mg/kg; Toxic; format: functional, organism-based; parameters: dose 10 mg/kg
Rattus norvegicus [6] = assay: Immunosuppressive activity against skin allograft in F344 recipient (rat) from LEW donor (rat) at a concentration of 3 mg/kg; format: functional; procedure, shortened: as §1
Rattus norvegicus [7] = assay: Immunosuppressive activity against skin allograft in F344 recipient (rat) from LEW donor (rat) at a concentration of 3 mg/kg; Toxic; format: functional, organism-based; parameters: dose 3 mg/kg
Rattus norvegicus [8] = species on record: Rattus norvegicus; assay: T cell-decreasing effect in spleen cells of WKAH rat which were injected into foot-pad of LEW rat.; format: functional; settings: read-out: ID50 (the source's name)
Procedure, shortened: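 T-cell decrease was measured in the popliteal node gain model: WKAH spleen cells (5 × 10⁶) injected into the LEW rat footpad, with oral dosing for 4 days from the day of injection. Blood T-cells were counted by two-colour flow cytometry with FITC anti-rat CD3 (1F4) and PE anti-rat CD45RA (OX-33). Value is ID₅₀ (mg/kg).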

Rattus norvegicus [9] = species on record: Rattus norvegicus; assay: Immunosuppressive activity against LEW rats injected with spleen cells of WKAH rat in Popliteal Lymph Node Gain Assay.; format: functional; settings: read-out: ID50 (the source's name)
Procedure, shortened: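 Popliteal lymph node gain: WKAH rat (RT1^k) spleen cells, 5 × 10⁶, injected into footpad of LEW rats (RT1^l) to enlarge the draining popliteal node. Compound given orally for 4 days starting on the day of cell injection, then popliteal node weighed. Value is ID₅₀ (mg/kg).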

Rattus norvegicus [10] = assay: Immunosuppressive activity against skin allograft in F344 recipient (rat) from LEW donor (rat) at a concentration of 30 mg/kg; format: functional; procedure, shortened: as §1
Rattus norvegicus [11] = assay: Immunosuppressive activity against skin allograft in F344 recipient (rat) from LEW donor (rat) at a concentration of 10 mg/kg; format: functional; procedure, shortened: as §1

Row | Structure (SMILES) | ID80 (Rattus norvegicus [1]) | ED50 (Rattus norvegicus [1]) | MST (Rattus norvegicus [4]) | ED50 (Rattus norvegicus [8]) | ED50 (Rattus norvegicus [9]) | further results
1 | CCCCCCCCCCCCc1ccc(CCC(N)(CO)CO)cc1.Cl | 1 mg/kg | 0.1 mg/kg | 40.5 days |  |  | MST (Rattus norvegicus [2]): 12 days; MST (Rattus norvegicus [3]): 22.8 days; MST (Rattus norvegicus [5]): Toxic; MST (Rattus norvegicus [6]): 53 days
2 | CCCCCCCCCCCc1ccc(CCC(N)(CO)CO)cc1.Cl | 0.1 mg/kg | 0.1 mg/kg | 39.3 days |  |  | MST (Rattus norvegicus [3]): 23.3 days; MST (Rattus norvegicus [7]): Toxic
3 | CCCCCCCCc1ccc(CCC(N)(CCO)CCO)cc1 |  |  |  | > 10 mg/kg | > 10 mg/kg | 
4 | CCCCCCCCc1cccc(CCC(N)(CO)CO)c1.Cl | >3 mg/kg | > 3 mg/kg |  |  |  | 
5 | CCCCCCCc1ccc(CCC(N)(CO)CO)cc1.Cl | 0.3 mg/kg | 0.1 mg/kg |  |  |  | 
6 | C/C=C/C[C@@H](C)[C@@H](O)[C@H]1C(=O)N[C@@H](CC)C(=O)N(C)CC(=O)N(C)[C@@H](CC(C)C)C(=O)N[C@@H](C(C)C)C(=O)N(C)[C@@H](CC(C)C)C(=O)N[C@@H](C)C(=O)N[C@H](C)C(=O)N(C)[C@@H](CC(C)C)C(=O)N(C)[C@@H](CC(C)C)C(=O)N(C)[C@@H](C(C)C)C(=O)N1C [CYCLOSPORINE] | >30 mg/kg | > 30 mg/kg | 8 days | > 30 mg/kg |  | MST (Rattus norvegicus [6]): 10.8 days; MST (Rattus norvegicus [10]): 19.8 days
7 | CCCCCCCOc1ccc(CCC(N)(CO)CO)cc1.Cl | 0.1 mg/kg | 0.03 mg/kg | 33.8 days | 0.014 mg/kg |  | MST (Rattus norvegicus [2]): 15 days; MST (Rattus norvegicus [3]): 23.5 days; MST (Rattus norvegicus [5]): Toxic; MST (Rattus norvegicus [6]): 39.5 days
8 | CCCCCCCOc1ccc(CC[C@](N)(CO)CCO)cc1.Cl |  |  |  | 4.2 mg/kg | 4.2 mg/kg | 
9 | CCCCCCCOc1ccc(CCC(N)(CO)CCO)cc1 (stereo unspecified) |  |  |  | 0.055 mg/kg | 0.038 mg/kg | 
10 | CCCCCCCCCCCCCCC(N)(CO)CO.Cl | 0.3 mg/kg | 0.3 mg/kg | 37.3 days |  |  | MST (Rattus norvegicus [2]): 13.8 days; MST (Rattus norvegicus [3]): 26.5 days; MST (Rattus norvegicus [5]): Toxic; MST (Rattus norvegicus [6]): 45.5 days
11 | CCCCCCCCc1ccc(CCC(N)(CO)CCO)cc1 (stereo unspecified) |  |  |  | 0.12 mg/kg | 0.009 mg/kg | 
12 | CCCCCCCCc1ccc(CCC(N)(CO)CO)cc1.Cl [FINGOLIMOD HYDROCHLORIDE] | 0.1 mg/kg | 0.03 mg/kg | 39.5 days | 0.024 mg/kg | 0.0097 mg/kg | MST (Rattus norvegicus [2]): 25.3 days; MST (Rattus norvegicus [3]): 31.3 days; MST (Rattus norvegicus [5]): Toxic; MST (Rattus norvegicus [6]): 52 days
13 | CCCCCCCCc1ccc(CCC(C)(N)CCO)cc1.Cl (stereo unspecified) |  |  |  | > 10 mg/kg | > 10 mg/kg | 
14 | CCCCCCCCCCc1ccc(C(N)(CO)CO)cc1.Cl | >3 mg/kg | 0.3 mg/kg |  |  |  | 
15 | CCCCCCCOc1ccc(CCC(N)(CO)CCCC)cc1 (stereo unspecified) |  |  |  | > 10 mg/kg | > 10 mg/kg | 
16 | CCCCCCCOc1ccc(CC[C@](N)(CO)CCC)cc1 |  |  |  | > 10 mg/kg | > 10 mg/kg | 
17 | CCCCCCCCCCc1ccc(CCC(N)(CO)CO)cc1.Cl | 0.1 mg/kg | 0.1 mg/kg | 48 days |  |  | MST (Rattus norvegicus [2]): 20 days; MST (Rattus norvegicus [3]): 37.8 days; MST (Rattus norvegicus [7]): Toxic
18 | CCCCCCCOc1ccc(CC[C@@](N)(CO)CCC)cc1 |  |  |  | 4.4 mg/kg |  | 
19 | CCCCCCc1ccc(CCCCC(N)(CO)CO)cc1 | >3 mg/kg | > 3 mg/kg |  |  |  | MST (Rattus norvegicus [11]): 18.8 days; MST (Rattus norvegicus [6]): 13.8 days
20 | CCCCCCC/C(=N\O)c1ccc(CCC(N)(CO)CO)cc1 | 1 mg/kg | 0.03 mg/kg |  |  |  | 
21 | CCCCCCCCc1ccccc1CCC(N)(CO)CO.Cl | >3 mg/kg | > 3 mg/kg |  |  |  | 
22 | CCCCCCCCc1ccc(CCC(N)CO)cc1.Cl (stereo unspecified) |  |  |  | > 10 mg/kg | > 10 mg/kg | 

Row | Structure (SMILES) | ID80 (Rattus norvegicus [1]) | ED50 (Rattus norvegicus [1]) | MST (Rattus norvegicus [4]) | ED50 (Rattus norvegicus [8]) | ED50 (Rattus norvegicus [9]) | further results
23 | CCCCCCCCCc1ccc(CCC(N)(CO)CO)cc1.Cl | 0.1 mg/kg | 0.03 mg/kg | 32 days |  |  | MST (Rattus norvegicus [3]): 23 days; MST (Rattus norvegicus [7]): Toxic
24 | CCCCCCCOc1ccc(CCC(N)(CO)CCC)cc1 (stereo unspecified) |  |  |  | 7.3 mg/kg |  | 
25 | CCCCCCCOc1ccc(CC[C@@](N)(CO)CCO)cc1.Cl |  |  |  | 0.018 mg/kg | 0.017 mg/kg | 
26 | CCCCCCCCCCCCCCc1ccc(CCC(N)(CO)CO)cc1.Cl | >3 mg/kg | 1 mg/kg |  |  |  | 
27 | CCCCCCCC(=O)c1ccc(CCC(N)(CO)CO)cc1 | 0.3 mg/kg | 0.03 mg/kg | 32.5 days |  |  | MST (Rattus norvegicus [2]): 19.8 days; MST (Rattus norvegicus [3]): 25.5 days; MST (Rattus norvegicus [7]): Toxic
28 | CCCCc1ccc(CCCCCCC(N)(CO)CO)cc1.Cl | 1 mg/kg | 0.3 mg/kg |  |  |  | MST (Rattus norvegicus [11]): 13.5 days; MST (Rattus norvegicus [6]): 9.8 days
29 | CCCCCCCN(C)c1ccc(CCC(N)(CO)CO)cc1.Cl | 1 mg/kg | 1 mg/kg | 21.3 days |  |  | MST (Rattus norvegicus [5]): Toxic; MST (Rattus norvegicus [6]): 29 days
30 | CCCCCCCC(O)c1ccc(CCC(N)(CO)CO)cc1 (stereo unspecified) | 0.3 mg/kg | 0.1 mg/kg |  |  |  | 
31 | CCCCCCCCCCCCCc1ccc(CCC(N)(CO)CO)cc1.Cl | 1 mg/kg | 0.03 mg/kg |  |  |  | 
32 | CCCCCCCOc1ccc(CCC(N)(CC)CO)cc1.Cl (stereo unspecified) |  |  |  | 0.044 mg/kg |  | 
33 | CCCCCCCOc1ccc(CC[C@@](C)(N)CO)cc1.Cl |  |  |  | 0.0092 mg/kg |  | 
34 | CCCCCCCc1ccc(CCCC(N)(CO)CO)cc1.Cl | >3 mg/kg | > 3 mg/kg |  |  |  | MST (Rattus norvegicus [11]): 10.5 days; MST (Rattus norvegicus [6]): 9 days
35 | CCCCCCCCc1ccc(CCC(N)(CO)CO)s1.Cl | >3 mg/kg | 1 mg/kg | 17.3 days |  |  | MST (Rattus norvegicus [3]): 13 days; MST (Rattus norvegicus [6]): 21 days
36 | CCc1ccc(CCCCCCCCC(N)(CO)CO)cc1.Cl | >3 mg/kg | > 3 mg/kg |  |  |  | MST (Rattus norvegicus [11]): 8.6 days; MST (Rattus norvegicus [6]): 8.5 days
37 | C=CCC(N)(CO)CCc1ccc(OCCCCCCC)cc1 (stereo unspecified) |  |  |  | 3.1 mg/kg | 1.9 mg/kg | 
38 | Cl.NC(CO)(CO)CCCCCCCCCCc1ccccc1 | 1 mg/kg | 0.3 mg/kg | 27 days |  |  | MST (Rattus norvegicus [2]): 11.5 days; MST (Rattus norvegicus [3]): 21.5 days; MST (Rattus norvegicus [7]): Toxic
39 | CCCCCCCCc1ccc(CCC(N)(CO)C(=O)O)cc1 (stereo unspecified) |  |  |  | > 10 mg/kg | > 10 mg/kg | 
40 | CCCCCCCCCc1ccc(CC(N)(CO)CO)cc1.Cl | >3 mg/kg | > 3 mg/kg |  |  |  | MST (Rattus norvegicus [11]): 11.8 days; MST (Rattus norvegicus [6]): 9.8 days
41 | CCCCCCCCc1ccc(CCC(N)(CO)CCCO)cc1.Cl (stereo unspecified) |  |  |  | 0.021 mg/kg | 0.085 mg/kg | 
42 | CCCCCCCSc1ccc(CCC(N)(CO)CO)cc1 | 0.03 mg/kg | 0.03 mg/kg | 44.5 days |  |  | MST (Rattus norvegicus [2]): 22.3 days; MST (Rattus norvegicus [3]): 36 days; MST (Rattus norvegicus [7]): Toxic
43 | CCCCCCCOc1ccc(CCC(N)(CO)C(C)C)cc1.Cl (stereo unspecified) |  |  |  | 4.5 mg/kg |  | 
